Source: PubChem (several laboratories)
PKD1 inh = inhibitors of human PKD1 kinase | PKD1 kinase fluorescence polarization assay | AID 797 | Q15139 | inhibition, % (concentration not given with the values) | hit rate 0.056% among 200,000; in the data active = inhibition above about 50%
Arbovirus inh = antivirals against arbovirus infection; inhibition, % at 10 µM; arbovirus infection cell-based antiviral screen; AID 1251; hit rate 0.37% among 200,000; in the data active = inhibition above about 30%
TNAP inh hi DEA = blocks human TNAP under high phosphate acceptor concentration; P05186; purified TNAP, CDP-star luminescence, 1 M DEA; inhibition, % at 20 µM; hit rate 0.03% among 200,000;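 active = over 50% inhibition of tissue-nonspecific alkaline phosphatase at 20 µM in the single-dose screen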
Target sequence (P05186 whole entry, looked up): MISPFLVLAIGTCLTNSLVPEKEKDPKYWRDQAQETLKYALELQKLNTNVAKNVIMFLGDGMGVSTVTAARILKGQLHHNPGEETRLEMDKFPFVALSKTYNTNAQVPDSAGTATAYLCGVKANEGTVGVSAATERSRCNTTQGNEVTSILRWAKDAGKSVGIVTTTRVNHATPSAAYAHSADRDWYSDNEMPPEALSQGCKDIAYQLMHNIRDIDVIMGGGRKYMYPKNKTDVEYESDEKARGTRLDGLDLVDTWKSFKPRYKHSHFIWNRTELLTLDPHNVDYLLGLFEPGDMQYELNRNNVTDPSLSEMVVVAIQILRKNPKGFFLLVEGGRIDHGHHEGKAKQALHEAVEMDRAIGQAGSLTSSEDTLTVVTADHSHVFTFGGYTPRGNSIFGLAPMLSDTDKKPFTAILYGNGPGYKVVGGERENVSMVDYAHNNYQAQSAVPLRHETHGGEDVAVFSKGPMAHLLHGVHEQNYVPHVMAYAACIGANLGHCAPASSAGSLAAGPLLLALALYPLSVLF
TNAP inh no acc = TNAP (human) inhibition, acceptor-free conditions; P05186; purified TNAP, CDP-star luminescence, 30 min; inhibition, % at 20 µM; hit rate 0.26% among 200,000;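 active = tissue-nonspecific alkaline phosphatase inhibition above about 50% at 20 µM in the single-dose screen, limit read from the data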
TNAP act hiacc = increases human TNAP activity under high phosphate acceptor concentration. activation factor at 20 µM. 200,000 tested, under 10 active. purified TNAP, CDP-star luminescence, 1 M DEA, 30 min; active compounds read high; 0 = EDTA background, 1 = DMSO-only activity. P05186;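 active = activation factor at least 2 at 20 µM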
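Assay system: human TNAP; Input: enzyme diluted 1/800 final; Reagent: CDP-star luminogenic substrate at 100 µM final; Timing: 30 min, room temperature; Signal: luminescence; Evaluation: TNAP activation factor scaled between EDTA and DMSO control wells.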
FP interf 140K = counter-screen for PKD inhibitors: fluorescence polarization interference; 85 tested, under 10 active; inhibition, % at 10 µM; AID 1315; shares compounds with PKD1 inh; PKD1 FP assay interference counter-screen; call rule not given here
Hits are given with their value; – = inactive; · = no result shown. Compounds with a hit are over-represented: about 0.72% of the library has one in this group of screens.

SMILES | PKD1 inh | Arbovirus inh | TNAP inh hi DEA | TNAP inh no acc | TNAP act hiacc | FP interf 140K
O=C(O)C1CCN(c2ncccn2)CC1 | 90 | – | – | – | – | –
O=C1c2[nH]nc(-c3ccccc3O)c2C(c2cccc(Cl)c2)N1CC1CCCO1 (stereo not given) | – | – | – | – | – | ·
O=C(NCCOC(=O)c1ccc(C(=O)OCCNC(=O)c2cccnc2)s1)c1cccnc1 | 105 | – | – | – | – | –
Cc1occc1C(=O)NC(C)CCc1ccccc1 (stereo not given) | 119 | – | – | – | – | –
CC(=O)c1c(C(C)=O)c(C)n(-c2cccc([N+](=O)[O-])c2)c1C | – | – | – | – | – | ·
COc1ccc2ccccc2c1/C=N/N1C(=O)CSC1=S | – | 31.6 | – | – | – | ·
Cc1cc(Nc2cccc(F)c2)nc(NCc2ccccc2)n1 | 55.5 | – | – | – | – | –
CN(C)c1ccc(/C=C2\SC(=S)N(Nc3ncc(C(F)(F)F)cc3Cl)C2=O)cc1 | 69 | – | – | – | – | –
COc1ccc(S(=O)(=O)N2CCC(n3cnc4cc(C(F)(F)F)ccc43)CC2)cc1 | 74.5 | – | – | – | – | –
CCN(CC)c1ccc(NC(=O)COc2ccccc2C#N)cc1S(=O)(=O)Nc1ccc(OC)cc1 | 58 | – | – | – | – | –
COc1ccc(O)c(-c2cc(-c3cccs3)[nH]n2)c1 | – | – | – | – | – | ·
CCCn1c(C(C)NC(=O)c2ccccc2)nc2ccccc21 (stereo not given) | – | – | – | – | – | ·
COc1cc(NC(=O)CSc2nnc3c(C)cc4c(C)ccc(C)c4n23)c(C(=O)O)cc1OC | – | – | – | – | – | ·
O=S1(=O)Cc2cc3ccccc3cc2C1 | – | – | – | – | – | ·
COc1ccccc1Cc1nc2ccccc2n1S(=O)(=O)c1ccc(Cl)cc1 | – | – | – | – | – | ·
Cc1ccc2nc(NC(=O)CN3C(=O)C4CC=CCC4C3=O)sc2c1 (stereo not given) | – | – | – | – | – | ·
O=C1NN=C(c2ccc(Br)cc2)CC1c1ccc(Cl)cc1 (stereo not given) | – | – | – | – | – | ·
Cc1sc(NC(=S)NC(=O)C2CCCCC2)c(C(N)=O)c1C | – | – | – | – | – | ·
O=C(/C(=N\Nc1ccccc1)Sc1nnnn1-c1ccccc1)c1ccccc1 | – | – | – | – | – | ·
COc1ccc(-c2[nH]ncc2CNC(C)c2cn(C)nc2C)c(F)c1 (stereo not given) | – | – | – | 74.0 | – | ·
CCOC(=O)CC(NC(=O)CCc1c(C)nc2ncnn2c1C)c1ccc(C)cc1 (stereo not given) | – | – | – | – | – | ·
COc1ccc(CCNC(=O)CSc2ccc3ccccc3c2)cc1OC | – | – | – | – | – | ·
Cc1c(Br)c(=O)oc2c(Br)c(O)c(O)cc12 | – | – | – | 50 | – | ·
Cc1ccc(NC(=O)CNc2ccc(Cl)cc2F)cc1 | 86 | – | – | – | – | –
Cc1[nH]nc2c1-c1nc3ccccc3nc1C(C)(C)C2 | 58 | 33 | – | – | – | –
SMILES | PKD1 inh | Arbovirus inh | TNAP inh hi DEA | TNAP inh no acc | TNAP act hiacc | FP interf 140K
CC(OC(=O)c1ccc(NS(=O)(=O)c2cccs2)cc1)C(=O)N(C)C1CCCCC1 (stereo not given) | 51 | – | – | – | – | –
COc1ccc(-c2cnnc(N/N=C/c3ccc(O)c(O)c3)n2)cc1 | 52 | – | – | 56 | – | –
Cc1nc2c(C(=O)NCCc3ccccc3Cl)c[nH]n2c(=O)c1Cl | – | 60 | – | – | – | ·
CCn1c(SCC(=O)c2ccc3c(c2)Cc2ccccc2-3)nnc1-c1ccc(N)cc1 | – | – | – | – | – | ·
CC12CCC(=O)N1C(C(=O)OCC(=O)Nc1ccc(Cl)c(Cl)c1)CS2 (stereo not given) | – | – | – | – | – | ·
Cc1ccc(NC(=O)Nc2ccc(F)c(Cl)c2)cc1 | – | – | – | – | – | ·
Cc1c(C(=O)NCc2cccnc2)sc2nc(-c3ccc(F)cc3)cn12 | 54 | – | – | – | – | –
N=C1S/C(=C\c2cn[nH]c2-c2ccc(F)cc2)C(=O)N1c1ccccc1F | – | – | – | – | – | ·
O=S(=O)(c1ccc2c(c1)OCCO2)N1CCN(Cc2ccc3c(c2)OCO3)CC1 | – | – | – | – | – | ·
CCC1=NNc2cccc3c(OC)ccc1c23 | 98.6 | – | – | – | – | –
Cc1ccc(C(=O)Cn2c(NCCO)nc3ccccc32)cc1 | 53 | – | – | – | – | –
CCOC(=O)N1CCC(N2CCN(S(=O)(=O)CC)CC2)CC1 | 92.8 | – | – | – | – | –
CCc1nc(SCC(=O)Nc2c(C)n(C)n(-c3ccccc3)c2=O)n[nH]1 | – | – | – | – | – | ·
